Series [1] concerns the target T1, Protein deacetylase HDAC6 (Mus musculus) (UniProt Q9Z2V5).
T1 sequence (whole entry): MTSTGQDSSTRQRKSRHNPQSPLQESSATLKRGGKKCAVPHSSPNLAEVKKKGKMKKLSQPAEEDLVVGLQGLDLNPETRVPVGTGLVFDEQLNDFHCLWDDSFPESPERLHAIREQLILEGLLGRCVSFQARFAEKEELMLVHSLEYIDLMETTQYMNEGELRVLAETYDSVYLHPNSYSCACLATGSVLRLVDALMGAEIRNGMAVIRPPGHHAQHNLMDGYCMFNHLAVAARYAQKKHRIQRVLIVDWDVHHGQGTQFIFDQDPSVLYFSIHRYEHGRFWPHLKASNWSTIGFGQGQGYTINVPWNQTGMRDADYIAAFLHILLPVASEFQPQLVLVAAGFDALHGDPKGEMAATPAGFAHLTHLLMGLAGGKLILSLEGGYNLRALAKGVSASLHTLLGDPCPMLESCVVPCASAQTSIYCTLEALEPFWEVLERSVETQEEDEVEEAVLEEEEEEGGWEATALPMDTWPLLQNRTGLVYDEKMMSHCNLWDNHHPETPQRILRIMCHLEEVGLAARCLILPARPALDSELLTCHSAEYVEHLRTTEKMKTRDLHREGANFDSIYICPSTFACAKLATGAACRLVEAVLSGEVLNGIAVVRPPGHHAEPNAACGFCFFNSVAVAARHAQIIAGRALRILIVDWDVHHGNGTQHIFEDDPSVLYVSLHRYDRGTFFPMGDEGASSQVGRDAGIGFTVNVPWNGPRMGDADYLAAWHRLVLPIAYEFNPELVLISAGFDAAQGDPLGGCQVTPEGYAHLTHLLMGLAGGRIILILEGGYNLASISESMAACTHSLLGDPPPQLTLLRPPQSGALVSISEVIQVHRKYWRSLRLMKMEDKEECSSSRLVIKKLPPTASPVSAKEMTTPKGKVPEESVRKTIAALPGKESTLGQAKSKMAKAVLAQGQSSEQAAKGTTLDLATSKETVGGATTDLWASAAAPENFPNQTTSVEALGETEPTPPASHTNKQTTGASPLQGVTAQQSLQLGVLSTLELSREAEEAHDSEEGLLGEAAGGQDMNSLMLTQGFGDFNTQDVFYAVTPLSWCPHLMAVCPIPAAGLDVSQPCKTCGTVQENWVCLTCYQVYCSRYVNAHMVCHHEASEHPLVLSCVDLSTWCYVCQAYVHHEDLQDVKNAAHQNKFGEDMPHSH
In words: Inhibition of mouse HDAC6 expressed in 293T cells at 100 uM using Ac-KGLGK(Ac)-MCA as substrate measured after 30 mins by fluorescence assay relative to control.

Series [2] is described as follows: Substrate activity at PYSOCA in human CMEC/D3 cells assessed as transporter-mediated drug uptake clearance assessed per mg protein at 37degC. It counts as ADME, cell-based. An outline of the steps: (§1)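 Uptake by hCMEC/D3 cells followed over time at 37 °C or 4 °C. Clearance was calculated from the initial linear slope, expressed per mg protein. Mean ± S.E., n = 4.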

Series [3] is described as follows: Substrate activity at PYSOCA in human CMEC/D3 cells assessed as transporter-mediated drug uptake clearance assessed per mg protein at 4degC measured after 30 mins. The class given is ADME, cell-based. The conditions noted are these: 0.5 h. An outline of the steps: as §1
Series [4] can be described thus: Substrate activity at PYSOCA in human CMEC/D3 cells assessed as transporter-mediated drug uptake measured for 2 mins at 37degC in presence of pyrilamine. It counts as ADME, cell-based.
A short description of series [5]: Substrate activity at PYSOCA in human CMEC/D3 cells assessed as transporter-mediated drug uptake measured for 2 mins at 37degC in presence of diphenhydramine. It counts as ADME, cell-based. An outline of the steps: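 Uptake by hCMEC/D3 cells was measured at various substrate concentrations, at 37 °C for 2 min, with or without diphenhydramine (100 µM). Data were analysed by Michaelis-Menten and Lineweaver-Burk plots using nonlinear least-squares regression (Eqs. 1 and 2). Mean ± S.E., n = 4.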

A short description of series [6]: Substrate activity at PYSOCA in human CMEC/D3 cells assessed as transporter-mediated drug uptake measured for 2 mins at 37degC in presence of memantine. The class given is ADME, cell-based.
Series [7] is described as follows: Substrate activity at PYSOCA in human CMEC/D3 cells assessed as transporter-mediated drug uptake measured for 2 mins at 37degC in presence of tramadol. It counts as ADME, cell-based.
Series [8] can be described thus: Substrate activity at PYSOCA in human CMEC/D3 cells assessed as transporter-mediated drug uptake measured for 2 mins at 37degC in presence of clonidine. The class given is ADME, cell-based.
A short description of series [9]: Substrate activity at PYSOCA in human CMEC/D3 cells assessed as transporter-mediated drug uptake measured for 2 mins at 37degC in presence of varenicline. It counts as ADME, cell-based.
The nature of series [10]: Substrate activity at PYSOCA in human CMEC/D3 cells assessed as transporter-mediated drug uptake measured for 2 mins at 37degC in presence of TEA. The class given is ADME, cell-based.
Series [11] in a line: Substrate activity at PYSOCA in human CMEC/D3 cells assessed as transporter-mediated drug uptake measured for 2 mins at 37degC in presence of MPP+. The class given is ADME, cell-based.
Series [12] is described as follows: Substrate activity at PYSOCA in human CMEC/D3 cells assessed as transporter-mediated drug uptake measured for 2 mins at 37degC in presence of decynium-22. The class given is ADME, cell-based.
Series [13] can be described thus: Substrate activity at PYSOCA in human CMEC/D3 cells assessed as transporter-mediated drug uptake measured for 2 mins at 37degC in presence of L-carnitine. It counts as ADME, cell-based.
Series [14] is described as follows: Substrate activity at PYSOCA in human CMEC/D3 cells assessed as transporter-mediated drug uptake measured for 2 mins at 37degC in presence of choline. It counts as ADME, cell-based.
Series [15] has as its target Histone deacetylase (Homo sapiens) (UniProt Q13547+O15379+Q9UBN7+Q92769+Q9UQL6+Q8WUI4+Q9BY41+Q96DB2+P56524+Q9UKV0+Q969S8). The conditions noted are these: at 10 µM.

Activity calls are given as the source filed them. No cut-off for these calls is given here.

In the case of `CC(=O)Nc1ccc(C(=O)Nc2ccccc2N)cc1` [TACEDINALINE], the inhibition (usually how much of the control response was suppressed) in [1] came out at 18%. The CL in [2] is 1.26 µL/min. Besides, the outcome in series [3], in series [4], in series [5], in [6], in series [7] and in series [8] was Active. For the same compound, the outcome in series [9], in series [10], in series [11], in [12], in series [13] and in series [14] was Active. Further, the inhibition result in series [15] is “Active”.

In series [1], `COc1ccc(CN(CCN(C)C)c2ccc(C(=O)Nc3cc(Br)ccc3N)cn2)cc1` yielded an inhibition of 21%.

The compound `COc1ccc(CN(CCN(C)C)c2ccc(C(=O)Nc3cc(Cl)ccc3N)cn2)cc1` returned an inhibition in [1] of 7%.

Consider `COc1ccc(CN(CCN(C)C)c2ccc(C(=O)Nc3cc(-c4ccco4)ccc3N)cn2)cc1`, for which, in series [1], the inhibition turned out to be 15%.

Compound `COc1ccc(CN(CCN(C)C)c2ccc(C(=O)Nc3cc(-c4ccccc4)ccc3N)cn2)cc1` came in with an inhibition in [1] of 14%.

`COc1ccc(CN(CCN(C)C)c2ccc(C(=O)Nc3cc(I)ccc3N)cn2)cc1` had an inhibition in series [1] of 16%.

`CC(/C=C/C(=O)NO)=C\[C@@H](C)C(=O)c1ccc(N(C)C)cc1` returned an inhibition in series [1] of 98%.

With `COc1ccc(CN(CCN(C)C)c2ccc(C(=O)Nc3cc(-c4cccs4)ccc3N)cn2)cc1`, the inhibition in series [1] is 15%.

The record behind these values is ChEMBL document CHEMBL4196230, “Design, Synthesis, and Blood-Brain Barrier Transport Study of Pyrilamine Derivatives as Histone Deacetylase Inhibitors” (ACS Med Chem Lett, 2018).
